From ChEMBL document CHEMBL1131298 (J Med Chem, 1998)

Experiments:
[1] = Cytotoxicity was evaluated against LS174T-stCPG2(Q)3-expressing cell clone; assay type: functional; conditions: Homo sapiens
Procedure, shortened: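 LS174T colon cells stably transfected with surface-tethered mutant CPG2 (stCPG2(Q)3) plasmid; 2 × 10^6 cells seeded, confluent at 48 h. Compound added from DMSO stock in full medium, a similar dose re-added after 1 h, then 20 h more. Cells reseeded in quadruplicate at ~2 × 10^3/well, grown to control confluence; sulforhodamine-B at 590 nm, IC50 by interpolation.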

[2] = Kinetic parameter (half-life prodrug/drug) was evaluated; assay type: ADME
Procedure, shortened: (§1)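 10 mM stocks diluted 100-fold to 100 µM in CPG2 assay buffer (100 mM Tris-HCl pH 7.3, 260 µM ZnCl2) at 37 °C. Remaining starting material followed by isocratic C18 HPLC in 10 mM ammonium acetate pH 5.0/methanol, UV at compound-specific wavelength, via repeat injections every 7.5 min or fresh-vial injections every 1 min.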

[3] = Kinetic parameter(rate of catalysis) was evaluated; assay type: ADME
[4] = Kinetic parameter (half-life) was evaluated; NA ='Not applicable'; assay type: ADME; procedure, shortened: as §1

| SMILES | IC50 [1] [µM] | T1/2 [2] [min] | k cat [3] [s⁻¹] | T1/2 [4] |
| --- | --- | --- | --- | --- |
| CS(=O)(=O)OCCN(CCCl)c1ccc(C(=O)O)cc1 | 27.8 |  |  |  |
| Nc1ccc(N(CCF)CCF)cc1 | 121 |  |  |  |
| O=C(O)CC[C@H](NC(=O)Nc1ccc(COC(=O)Nc2ccc(N(CCF)CCF)cc2)cc1)C(=O)O | 184 | 0.4 | 50 |  |
| O=C(O)CC[C@H](NC(=O)Oc1ccc(COC(=O)Nc2ccc(N(CCF)CCF)cc2)cc1)C(=O)O | 257 |  | 50 | Not Active |
| O=C(O)CC[C@H](NC(=O)Nc1ccc(CO)cc1)C(=O)O |  |  | 65.4 |  |
| Oc1ccc(N(CCF)CCF)cc1 | 323 |  |  | Not Active |
| O=C(O)CC[C@H](NC(=O)Oc1ccc(COC(=O)Oc2ccc(N(CCF)CCF)cc2)cc1)C(=O)O | 128 |  | < 10 | Not Active |
| O=C(O)CC[C@H](NC(=O)Oc1ccc(COC(=O)Oc2ccc(N(CCCl)CCCl)cc2)cc1)C(=O)O | 0.42 | 13.7 | < 10 |  |
| O=C(O)CC[C@H](NC(=O)Nc1ccc(COC(=O)Oc2ccc(N(CCF)CCF)cc2)cc1)C(=O)O | 264 | < 10 |  |  |
| O=C(O)CC[C@H](NC(=O)Nc1ccc(COC(=O)Oc2ccc(N(CCCl)CCCl)cc2)cc1)C(=O)O | 0.48 | 0.3 | < 10 |  |
| O=C(O)CC[C@H](NC(=O)Nc1ccc(COC(=O)Nc2ccc(N(CCCl)CCCl)cc2)cc1)C(=O)O | 0.46 | 7.6 | 50 |  |
| O=C(O)CC[C@H](NC(=O)Oc1ccc(COC(=O)Nc2ccc(N(CCCl)CCCl)cc2)cc1)C(=O)O | 0.62 | 8.1 | < 10 |  |
| O=C(O)CC[C@H](NC(=O)Oc1ccc(CO)cc1)C(=O)O |  |  | 140 | Not Active |
